Activity calls are given as the source filed them. No cut-off for these calls is given here.
Assays:
HeLa [1] = assay: Growth inhibition of human HeLa cells after 48 hrs by MTT assay in presence of 10% FBS supplemented DMEM medium; type: functional
In short: (§1)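 Cells seeded at 5 × 10³/well and allowed 24 h to attach, then exposed to compound (DMSO stock) or vehicle for 48 h in 10% FBS DMEM at 37 °C, 5% CO₂. MTT (2 mg/mL in PBS) added for a further 2 h; formazan dissolved in DMSO and read at 570 nm. Inhibition = (1 − At/Ac) × 100. GI₅₀ interpolated from dose-response curves; mean ± SEM of 4–6 experiments; top concentration 40 μM.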

BT-483 = assay: Growth inhibition of human BT-483 cells at 40 uM after 48 hrs by MTT assay in presence of 10% FBS supplemented DMEM medium; type: functional, cell-based; in short: as §1
SKHep = assay: Growth inhibition of human SKHep cells at 40 uM after 48 hrs by MTT assay in presence of 10% FBS supplemented DMEM medium; type: functional, cell-based; in short: as §1
CE81T = assay: Growth inhibition of human CE81T cells at 40 uM after 48 hrs by MTT assay in presence of 10% FBS supplemented DMEM medium; type: functional, cell-based; in short: as §1
HeLa [2] = assay: Growth inhibition of human HeLa cells after 48 hrs by MTT assay in presence of 1 uM CuCl2; type: functional; in short: as §1
HeLa [3] = assay: Growth inhibition of human HeLa cells after 48 hrs by MTT assay in presence of 10 uM CuCl2; type: functional; in short: as §1
HeLa [4] = assay: Growth inhibition of human HeLa cells after 48 hrs by MTT assay in presence of 50 uM CuCl2; type: functional; in short: as §1
HeLa [5] = assay: Growth inhibition of human HeLa cells after 48 hrs by MTT assay in presence of 50 uM ZnCl2; type: functional; in short: as §1
HeLa [6] = assay: Growth inhibition of human HeLa cells after 48 hrs by MTT assay in presence of 100 uM ZnCl2; type: functional; in short: as §1
[7] = Growth inhibition of human BT-483 cells after 48 hrs by MTT assay in presence of 10% FBS supplemented DMEM medium; type: functional; conditions: BT-483, 48 h; in short: as §1
[8] = Growth inhibition of human SKHep cells after 48 hrs by MTT assay in presence of 10% FBS supplemented DMEM medium; type: functional; in short: as §1
[9] = Growth inhibition of human CE81T cells after 48 hrs by MTT assay in presence of 10% FBS supplemented DMEM medium; type: functional; in short: as §1
HeLa [10] = assay: Stimulation of reactive oxygen species in human HeLa cells at 3 uM in presence of 5 uM CuCl2 after 1 hr by dihydroethidium dye based fluorescence assay; type: functional, cell-based
In short: (§2)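 HeLa cells grown in DMEM with 10% FBS, 2 mM glutamine, penicillin/streptomycin at 37 °C, 5% CO2. Compound given with CuCl2, with or without tempol 1 mM; 0.5% DMSO control, untreated blank. Dihydroethidium 5 µmol/L loaded 30 min, PBS wash, epifluorescence microscopy; four separate cultures, two to six coverslips each.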

[11] = target: T1, MAP kinase p38 (Homo sapiens) (UniProt O15264+Q15759+Q16539+P53778); assay: Activation of p38 phosphorylation in human HeLa cells at 3 uM in presence of 10 uM CuCl2 by Western blot; type: cell-based; conditions: TDE = time-dependent effect
In short: (§3)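 HeLa cells grown in DMEM with 10% FBS, 2 mM glutamine and penicillin/streptomycin at 37 °C, 5% CO₂. Treated cells were lysed and the extracts run on Western blot. Membranes were blocked overnight at 4 °C in TBST/5% non-fat milk. Probed with phospho- and total ERK1/2, p38 and JNK antibodies, then anti-mouse or anti-rabbit IgG (1:10,000, 1 h, RT), with ECL detection.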

HeLa [12] = assay: Activation of ERK phosphorylation in human HeLa cells at 3 uM in presence of 10 uM CuCl2 and tempol after 2 hrs by Western blot; type: cell-based; in short: as §3
[13] = Activation of JNK phosphorylation in human HeLa cells at 3 uM in presence of 10 uM CuCl2 and tempol after 2 hrs by Western blot; type: cell-based; in short: as §3
[14] = target: T1, MAP kinase p38 (Homo sapiens); assay: Activation of p38 phosphorylation in human HeLa cells at 3 uM in presence of 10 uM CuCl2 and tempol after 2 hrs by Western blot; type: cell-based; in short: as §3
HeLa [15] = assay: Activation of ERK phosphorylation in human HeLa cells at 3 uM after 2 hrs by Western blot; type: cell-based; in short: as §3
[16] = Activation of JNK phosphorylation in human HeLa cells at 3 uM after 2 hrs by Western blot; type: cell-based; in short: as §3
[17] = target: T1, MAP kinase p38 (Homo sapiens); assay: Activation of p38 phosphorylation in human HeLa cells at 3 uM after 2 hrs by Western blot; type: cell-based; in short: as §3
HeLa [18] = assay: Activation of ERK phosphorylation in human HeLa cells at 3 uM in presence of 10 uM CuCl2 by Western blot; type: cell-based; conditions: TDE = time-dependent effect; in short: as §3
[19] = Activation of JNK phosphorylation in human HeLa cells at 3 uM in presence of 10 uM CuCl2 by Western blot; type: cell-based; conditions: TDE = time-dependent effect; in short: as §3
HeLa [20] = assay: Induction of apoptosis in human HeLa cells assessed as accumulation at subG1 phase after 24 hrs by flow cytometry; type: functional, cell-based
In short: (§4)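 HeLa cells exposed 24 h to test agent; controls were 0.5% DMSO and untreated cells. Optional additions were CuCl₂ 10 μM, tempol 1 mM or z-VAD. Cells were fixed in 80% ethanol and held at −20 °C. They were then stained 30 min at room temperature in the dark with PI 0.08 mg/mL, 0.1% Triton X-100 and RNase A 0.2 mg/mL in PBS. Subdiploid (sub-G1) fraction was quantified by flow cytometry as % of all events.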

HeLa [21] = assay: Induction of apoptosis in human HeLa cells assessed as PARP cleavage at 3 uM after 24 hrs by Western blot; type: functional, cell-based
HeLa [22] = assay: Induction of apoptosis in human HeLa cells assessed as PARP cleavage at 10 uM after 24 hrs by Western blot; type: functional, cell-based
HeLa [23] = assay: Induction of apoptosis in human HeLa cells assessed as procaspase-3 activation at 3 uM after 24 hrs by Western blot; type: functional, cell-based
HeLa [24] = assay: Induction of apoptosis in human HeLa cells assessed as procaspase-3 activation at 10 uM after 24 hrs by Western blot; type: functional, cell-based
HeLa [25] = assay: Induction of apoptosis in human HeLa cells assessed as procaspase-9 activation at 3 uM after 24 hrs by Western blot; type: functional, cell-based
HeLa [26] = assay: Induction of apoptosis in human HeLa cells assessed as procaspase-9 activation at 10 uM after 24 hrs by Western blot; type: functional, cell-based
HeLa [27] = assay: Induction of apoptosis in human HeLa cells assessed as accumulation at subG1 phase at 3 uM after 24 hrs using propidium iodide staining by flow cytometry; type: functional; in short: as §4
HeLa [28] = assay: Induction of apoptosis in human HeLa cells assessed as accumulation at subG1 phase at 3 uM in presence of 10 uM CuCl2 after 24 hrs using propidium iodide staining by flow cytometry; type: functional; in short: as §4
HeLa [29] = assay: Induction of apoptosis in human HeLa cells assessed as accumulation at subG1 phase at 3 uM in presence of 1 mM tempol after 24 hrs using propidium iodide staining by flow cytometry; type: functional; in short: as §4
HeLa [30] = assay: Activation of ERK phosphorylation in human HeLa cells at 3 uM in presence of 10 uM CuCl2 after 2 hrs by Western blot; type: cell-based; in short: as §3
[31] = Activation of JNK phosphorylation in human HeLa cells at 3 uM in presence of 10 uM CuCl2 after 2 hrs by Western blot; type: cell-based; in short: as §3
[32] = target: T1, MAP kinase p38 (Homo sapiens); assay: Activation of p38 phosphorylation in human HeLa cells at 3 uM in presence of 10 uM CuCl2 after 2 hrs by Western blot; type: cell-based; in short: as §3
HeLa [33] = assay: Stimulation of reactive oxygen species in human HeLa cells at 10 uM in presence of 10 uM CuCl2 after 1 hr by dihydroethidium dye based fluorescence assay; type: functional, cell-based; in short: as §2

Compound: Oc1c(CN2CCCCC2)ccc2ccccc12
- GI50 (HeLa [1]): 25.5 µM
- GI50 (BT-483): inactive
- GI50 (SKHep): inactive
- GI50 (CE81T): inactive
- GI50 (HeLa [2]): 30.7 µM
- GI50 (HeLa [3]): 22.8 µM
- GI50 (HeLa [4]): 48.8 µM
- GI50 (HeLa [5]): 34 µM
- GI50 (HeLa [6]): 44.5 µM

Compound: Oc1c(CN2CCCCC2)ccc2cccnc12
- GI50 (HeLa [1]): 14.5 µM
- GI50 [7]: 26.9 µM
- GI50 [8]: 16.6 µM
- GI50 [9]: 16.7 µM
- GI50 (HeLa [2]): 3 µM
- GI50 (HeLa [3]): 0.58 µM
- GI50 (HeLa [4]): 0.35 µM
- GI50 (HeLa [5]): 8.5 µM
- GI50 (HeLa [6]): 12.9 µM
- Activity (HeLa [10]): Active

Compound: O=S(=O)(c1ccccc1)N1CCN(Cc2ccc3ccccc3c2O)CC1
- GI50 (HeLa [1]): 38.6 µM
- GI50 (BT-483): inactive
- GI50 (SKHep): inactive
- GI50 (CE81T): inactive
- GI50 (HeLa [2]): 40.1 µM
- GI50 (HeLa [3]): 28.4 µM
- GI50 (HeLa [4]): 22.6 µM
- GI50 (HeLa [5]): 29.7 µM
- GI50 (HeLa [6]): 20.1 µM

Compound: O=S(=O)(c1ccccc1)N1CCN(Cc2ccc3cccnc3c2O)CC1
- GI50 (HeLa [1]): 6.8 µM
- GI50 [7]: 10.7 µM
- Activity [11]: tde
- Activity (HeLa [12]): inactive
- Activity [13]: inactive
- Activity [14]: inactive
- Activity (HeLa [15]): inactive
- Activity [16]: inactive
- Activity [17]: inactive
- Activity (HeLa [18]): tde
- Activity [19]: tde
- GI50 [8]: 14.6 µM
- GI50 [9]: 5.6 µM
- GI50 (HeLa [2]): 2.5 µM
- GI50 (HeLa [3]): 0.31 µM
- GI50 (HeLa [4]): 0.27 µM
- GI50 (HeLa [5]): 7.5 µM
- GI50 (HeLa [6]): 7.3 µM
- Activity (HeLa [20]): Dose-dependent effect
- Activity (HeLa [21]): Active
- Activity (HeLa [22]): Active
- Activity (HeLa [23]): Active
- Activity (HeLa [24]): Active
- Activity (HeLa [25]): Active
- Activity (HeLa [26]): Active
- Activity (HeLa [27]): 7.91%
- Activity (HeLa [28]): 29.76%
- Activity (HeLa [29]): 5.79%
- Activity (HeLa [10]): Active
- Activity (HeLa [30]): Active
- Activity [31]: Active
- Activity [32]: Active

Compound: CCN(CC)CCCC(C)Nc1ccnc2cc(Cl)ccc12 (stereo not given) [CHLOROQUINE]
- GI50 (HeLa [1]): 18.6 µM
- GI50 [7]: 10.2 µM
- GI50 [8]: 9.5 µM
- GI50 [9]: 23.4 µM
- GI50 (HeLa [2]): 6.1 µM
- GI50 (HeLa [3]): 5.3 µM
- GI50 (HeLa [4]): 4.4 µM
- GI50 (HeLa [5]): 5.6 µM
- GI50 (HeLa [6]): 2.1 µM
- Activity (HeLa [33]): Active

Source: ChEMBL document CHEMBL1152609, “Synthesis and pharmacological exploitation of clioquinol-derived copper-binding apoptosis inducers triggering reactive oxygen species generation and MAPK pathway activation” (2009)
